Tested on: Fibroblast
Assay: Multiplex assay against human fibroblast
Type: toxicity, cell-based
In short: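 Live cells were stained at seeding with Hoechst33342, BioTracker Green Microtubule Cytoskeleton Dye, MitoTracker Red and Annexin V Alexa Fluor 680. Following compound addition, they were imaged on a CQ1 microscope at 37°C and 5% CO2 and gated by CellPathfinder machine learning into Hoechst high-intensity objects or normal cells, with normal cells split into healthy, pyknosed or fragmented nuclei and pyknosed cells into mitotic or apoptotic. Tubulin, mitochondrial-mass and membrane-permeability phenotypes are per cents of healthy-nucleus cells.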

[1] = 12 h, 1 µM, compound concentration 1 uM, replicate 1
[2] = 12 h, 1 µM, compound concentration 1 uM, replicate 2
[3] = 12 h, 10 µM, compound concentration 10 uM, replicate 1
[4] = 12 h, 10 µM, compound concentration 10 uM, replicate 2
[5] = 24 h, 1 µM, compound concentration 1 uM, replicate 1
[6] = 24 h, 1 µM, compound concentration 1 uM, replicate 2
[7] = 24 h, 10 µM, compound concentration 10 uM, replicate 1
[8] = 24 h, 10 µM, compound concentration 10 uM, replicate 2
[9] = 48 h, 1 µM, compound concentration 1 uM, replicate 1
[10] = 48 h, 1 µM, compound concentration 1 uM, replicate 2
[11] = 48 h, 10 µM, compound concentration 10 uM, replicate 1
[12] = 48 h, 10 µM, compound concentration 10 uM, replicate 2

O=C(Nc1cc(-c2ccccc2)nn1-c1ccccc1F)c1ccc([N+](=O)[O-])cc1
Population Apoptotic (%) [1]: 28% | Population Fragmented Nuclei (%) [1]: 17% | Population Healthy Nuclei (%) [1]: 71% | Population Hoechst High Intensity Objects (%) [1]: 2% | Population Membrane Permeable-Phenotype (%) [1]: 1% | Population Mitochondria Different-Phenotype (%) [1]: 1% | Population Mitotic Cells (%) [1]: 71% | Population Normal (%) [1]: 97% | Population Pyknosed Nuclei (%) [1]: 10% | Population Tubulin-Different-Phenotype (%) [1]: 22% | Total Cell Count [1]: 138 | Population Apoptotic (%) [2]: 32% | Population Fragmented Nuclei (%) [2]: 19% | Population Healthy Nuclei (%) [2]: 55% | Population Hoechst High Intensity Objects (%) [2]: 8% | Population Membrane Permeable-Phenotype (%) [2]: 4% | Population Mitochondria Different-Phenotype (%) [2]: 9% | Population Mitotic Cells (%) [2]: 67% | Population Normal (%) [2]: 91% | Population Pyknosed Nuclei (%) [2]: 25% | Population Tubulin-Different-Phenotype (%) [2]: 53% | Total Cell Count [2]: 160 | Population Apoptotic (%) [3]: 28% | Population Fragmented Nuclei (%) [3]: 10% | Population Healthy Nuclei (%) [3]: 66% | Population Hoechst High Intensity Objects (%) [3]: 2% | Population Membrane Permeable-Phenotype (%) [3]: 1% | Population Mitochondria Different-Phenotype (%) [3]: 4% | Population Mitotic Cells (%) [3]: 71% | Population Normal (%) [3]: 97% | Population Pyknosed Nuclei (%) [3]: 22% | Population Tubulin-Different-Phenotype (%) [3]: 48% | Total Cell Count [3]: 170 | Population Apoptotic (%) [4]: 45% | Population Fragmented Nuclei (%) [4]: 25% | Population Healthy Nuclei (%) [4]: 47% | Population Hoechst High Intensity Objects (%) [4]: 6% | Population Membrane Permeable-Phenotype (%) [4]: 6% | Population Mitochondria Different-Phenotype (%) [4]: 3% | Population Mitotic Cells (%) [4]: 54% | Population Normal (%) [4]: 93% | Population Pyknosed Nuclei (%) [4]: 26% | Population Tubulin-Different-Phenotype (%) [4]: 77% | Total Cell Count [4]: 149 | Population Apoptotic (%) [5]: 53% | Population Fragmented Nuclei (%) [5]: 16% | Population Healthy Nuclei (%) [5]: 74% | Population Hoechst High Intensity Objects (%) [5]: 2% | Population Membrane Permeable-Phenotype (%) [5]: 0% | Population Mitochondria Different-Phenotype (%) [5]: 0% | Population Mitotic Cells (%) [5]: 46% | Population Normal (%) [5]: 97% | Population Pyknosed Nuclei (%) [5]: 9% | Population Tubulin-Different-Phenotype (%) [5]: 18% | Total Cell Count [5]: 135 | Population Apoptotic (%) [6]: 50% | Population Fragmented Nuclei (%) [6]: 25% | Population Healthy Nuclei (%) [6]: 53% | Population Hoechst High Intensity Objects (%) [6]: 7% | Population Membrane Permeable-Phenotype (%) [6]: 6% | Population Mitochondria Different-Phenotype (%) [6]: 2% | Population Mitotic Cells (%) [6]: 50% | Population Normal (%) [6]: 92% | Population Pyknosed Nuclei (%) [6]: 20% | Population Tubulin-Different-Phenotype (%) [6]: 52% | Total Cell Count [6]: 156 | Population Apoptotic (%) [7]: 26% | Population Fragmented Nuclei (%) [7]: 7% | Population Healthy Nuclei (%) [7]: 76% | Population Hoechst High Intensity Objects (%) [7]: 4% | Population Membrane Permeable-Phenotype (%) [7]: 1% | Population Mitochondria Different-Phenotype (%) [7]: 7% | Population Mitotic Cells (%) [7]: 73% | Population Normal (%) [7]: 95% | Population Pyknosed Nuclei (%) [7]: 16% | Population Tubulin-Different-Phenotype (%) [7]: 49% | Total Cell Count [7]: 163 | Population Apoptotic (%) [8]: 28% | Population Fragmented Nuclei (%) [8]: 28% | Population Healthy Nuclei (%) [8]: 53% | Population Hoechst High Intensity Objects (%) [8]: 6% | Population Membrane Permeable-Phenotype (%) [8]: 9% | Population Mitochondria Different-Phenotype (%) [8]: 1% | Population Mitotic Cells (%) [8]: 72% | Population Normal (%) [8]: 93% | Population Pyknosed Nuclei (%) [8]: 18% | Population Tubulin-Different-Phenotype (%) [8]: 69% | Total Cell Count [8]: 147 | Population Apoptotic (%) [9]: 54% | Population Fragmented Nuclei (%) [9]: 23% | Population Healthy Nuclei (%) [9]: 67% | Population Hoechst High Intensity Objects (%) [9]: 7% | Population Membrane Permeable-Phenotype (%) [9]: 1% | Population Mitochondria Different-Phenotype (%) [9]: 0% | Population Mitotic Cells (%) [9]: 45% | Population Normal (%) [9]: 92% | Population Pyknosed Nuclei (%) [9]: 8% | Population Tubulin-Different-Phenotype (%) [9]: 18% | Total Cell Count [9]: 145 | Population Apoptotic (%) [10]: 55% | Population Fragmented Nuclei (%) [10]: 30% | Population Healthy Nuclei (%) [10]: 53% | Population Membrane Permeable-Phenotype (%) [10]: 5% | Population Mitochondria Different-Phenotype (%) [10]: 4% | Population Mitotic Cells (%) [10]: 44% | Population Pyknosed Nuclei (%) [10]: 15% | Population Tubulin-Different-Phenotype (%) [10]: 54% | Total Cell Count [10]: 183 | Population Apoptotic (%) [11]: 66% | Population Fragmented Nuclei (%) [11]: 16% | Population Healthy Nuclei (%) [11]: 70% | Population Hoechst High Intensity Objects (%) [11]: 7% | Population Membrane Permeable-Phenotype (%) [11]: 3% | Population Mitochondria Different-Phenotype (%) [11]: 3% | Population Mitotic Cells (%) [11]: 33% | Population Normal (%) [11]: 92% | Population Pyknosed Nuclei (%) [11]: 12% | Population Tubulin-Different-Phenotype (%) [11]: 55% | Total Cell Count [11]: 160 | Population Apoptotic (%) [12]: 52% | Population Fragmented Nuclei (%) [12]: 31% | Population Healthy Nuclei (%) [12]: 54% | Population Hoechst High Intensity Objects (%) [12]: 5% | Population Membrane Permeable-Phenotype (%) [12]: 6% | Population Mitotic Cells (%) [12]: 47% | Population Normal (%) [12]: 94% | Population Pyknosed Nuclei (%) [12]: 14% | Population Tubulin-Different-Phenotype (%) [12]: 66% | Total Cell Count [12]: 153
